Measured values from ChEMBL document CHEMBL1148625, “3-(1,1-dioxo-2H-(1,2,4)-benzothiadiazin-3-yl)-4-hydroxy-2(1H)-quinolinones, potent inhibitors of hepatitis C virus RNA-dependent RNA polymerase” (J Med Chem, 2006).
Values belong to the compound of their own block, whether it stands above or below them.

Experiments:
[1] = Clearance in Beagle dog at 0.9 mg/kg, iv or 3.6 mg/kg, po; type: ADME, organism-based, Canis lupus familiaris; settings: in vivo
Procedure, shortened: (§1)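 Single-dose pharmacokinetics in the named species, given iv and orally at the stated doses. Plasma Cmax, half-life, clearance, steady-state volume of distribution and oral bioavailability were reported as mean values.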

[2] = Cmax in Sprague-Dawley rat at 1.2 mg/kg, iv or 3.7 mg/kg, po; type: ADME, organism-based; settings: in vivo
Procedure, shortened: (§2)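 Single-dose administration, given both intravenously and orally, to Sprague-Dawley rats, beagle dogs or cynomolgus monkeys. Plasma pharmacokinetic parameters are reported as means: Cmax in ng/mL, terminal half-life in min, clearance in mL/min/kg, steady-state volume of distribution in L/kg, and oral bioavailability F in %.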

[3] = Half life in Sprague-Dawley rat at 1.2 mg/kg, iv or 3.7 mg/kg, po; type: ADME, organism-based; settings: in vivo; procedure, shortened: as §2
[4] = Clearance in cynomolgus monkey at 1.0 mg/kg, iv or 3.6 mg/kg, po; type: ADME, organism-based, Macaca fascicularis; settings: in vivo; procedure, shortened: as §1
[5] = Volume of distribution in Beagle dog at 0.9 mg/kg, iv or 3.6 mg/kg, po; type: ADME, organism-based, Canis lupus familiaris; settings: in vivo, read-out: Vdss; procedure, shortened: as §1
[6] = Half life in cynomolgus monkey at 1.0 mg/kg, iv or 3.6 mg/kg, po; type: ADME, organism-based, Macaca fascicularis; settings: in vivo; procedure, shortened: as §1
[7] = Half life in Beagle dog at 0.9 mg/kg, iv or 3.6 mg/kg, po; type: ADME, organism-based, Canis lupus familiaris; settings: in vivo; procedure, shortened: as §1
[8] = Oral bioavailability in Sprague-Dawley rat at 1.2 mg/kg, iv or 3.7 mg/kg, po; type: ADME, organism-based; settings: in vivo; procedure, shortened: as §2
[9] = Cmax in cynomolgus monkey at 1.0 mg/kg, iv or 3.6 mg/kg, po; type: ADME, organism-based, Macaca fascicularis; settings: in vivo; procedure, shortened: as §1
[10] = Cmax in Beagle dog at 0.9 mg/kg, iv or 3.6 mg/kg, po; type: ADME, organism-based, Canis lupus familiaris; settings: in vivo; procedure, shortened: as §1
[11] = Clearance in Sprague-Dawley rat at 1.2 mg/kg, iv or 3.7 mg/kg, po; type: ADME, organism-based; settings: in vivo; procedure, shortened: as §2
[12] = Oral bioavailability in Beagle dog at 0.9 mg/kg, iv or 3.6 mg/kg, po; type: ADME, organism-based, Canis lupus familiaris; settings: in vivo; procedure, shortened: as §1
[13] = Volume of distribution in Sprague-Dawley rat at 1.2 mg/kg, iv or 3.7 mg/kg, po; type: ADME, organism-based; settings: in vivo, read-out: Vdss; procedure, shortened: as §2
[14] = target: RNA-directed RNA polymerase (Hepacivirus hominis, UniProt O39930); assay: Inhibitory activity against HCV delta 21 NS5B RNA polymerase by SPA assay; set-up: species or system Hepatitis C virus subtype 1b
[15] = Oral bioavailability in cynomolgus monkey at 1.0 mg/kg, iv or 3.6 mg/kg, po; type: ADME, organism-based, Macaca fascicularis; settings: in vivo; procedure, shortened: as §1
[16] = target: RNA-directed RNA polymerase (Hepacivirus hominis) (UniProt O39930); assay: Inhibition of HCV RNA replication in Huh7 cells; type: functional, cell-based; settings: Huh-7
Procedure, shortened: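 Huh-7 subgenomic replicon cells were seeded at 3 × 10³/well in DMEM with 10% FCS, 1% NEAA and 1 mg/mL G418, and allowed 4 h to attach. Eleven 2.5-fold DMSO dilutions were added (final 10,000 to 1.0 nM) and cells incubated 40 h. Neo RNA was measured by TaqMan RT-PCR, normalised to cyclophilin against DMSO controls; n = 8 wells per dilution.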

[17] = Volume of distribution in cynomolgus monkey at 1.0 mg/kg, iv or 3.6 mg/kg, po; type: ADME, organism-based, Macaca fascicularis; settings: in vivo, read-out: Vdss; procedure, shortened: as §1

RNA-directed RNA polymerase (Hepacivirus hominis), sequence (O39930 1-591): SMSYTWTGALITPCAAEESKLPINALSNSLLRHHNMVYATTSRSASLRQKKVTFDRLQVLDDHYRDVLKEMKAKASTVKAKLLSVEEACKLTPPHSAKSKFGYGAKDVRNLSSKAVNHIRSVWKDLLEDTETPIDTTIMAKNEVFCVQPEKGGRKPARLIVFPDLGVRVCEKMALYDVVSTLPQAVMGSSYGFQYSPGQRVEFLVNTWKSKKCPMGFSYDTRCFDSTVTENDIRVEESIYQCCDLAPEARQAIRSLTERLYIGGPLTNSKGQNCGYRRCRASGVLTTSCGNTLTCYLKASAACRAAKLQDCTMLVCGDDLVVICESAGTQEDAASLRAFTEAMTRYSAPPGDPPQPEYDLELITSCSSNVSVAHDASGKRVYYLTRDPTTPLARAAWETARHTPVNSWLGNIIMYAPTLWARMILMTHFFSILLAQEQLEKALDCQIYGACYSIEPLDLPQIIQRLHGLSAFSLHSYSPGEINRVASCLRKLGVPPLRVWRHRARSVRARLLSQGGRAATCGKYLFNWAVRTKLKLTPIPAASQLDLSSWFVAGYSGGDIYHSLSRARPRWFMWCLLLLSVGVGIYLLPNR
RNA-directed RNA polymerase, sequence (O39930 whole entry): as the sequence (O39930 1-591) above

clearance [1]: 1.09 mL/min/kg
Cmax [2]: 1220 ng/mL
half-life [3]: 5.29 h
clearance [4]: 5.32 mL/min/kg
Vd [5]: 0.72 L/kg
half-life [6]: 0.828 h
half-life [7]: 9.06 h
bioavailability [8]: 100%
Cmax [9]: 2140 ng/mL
Cmax [10]: 1960 ng/mL
clearance [11]: 1.65 mL/min/kg
bioavailability [12]: > 50%
Vd [13]: 0.81 L/kg
IC50 [14]: 0.047 µM
bioavailability [15]: > 53%
EC90 [16]: 0.831 µM
Vd [17]: 0.34 L/kg
SMILES: Cc1ccc2c(c1)c(O)c(C1=NS(=O)(=O)c3ccccc3N1)c(=O)n2CCC(C)C

EC90 [16]: 1.87 µM
SMILES: O=c1c(C2=NS(=O)(=O)c3ccccc3N2)c(O)c2ccccc2n1-c1ccccc1

EC90 [16]: 4.95 µM
SMILES: CC(C)CCn1c(=O)c(C2=NS(=O)(=O)c3ccccc3N2)c(O)c2cc(F)ccc21

IC50 [14]: 0.132 µM
SMILES: O=c1c(C2=NS(=O)(=O)c3ccccc3N2)c(O)c2ccccc2n1CC1CCCC1

IC50 [14]: 2.81 µM
SMILES: O=c1c(C2=NS(=O)(=O)c3ccccc3N2)c(O)c2ccccc2n1CCCO

IC50 [14]: 0.082 µM
SMILES: O=c1c(C2=Nc3ccccc3S(=O)(=O)N2)c(O)c2ccccc2n1Cc1ccccc1

IC50 [14]: 0.09 µM
SMILES: C=CCCn1c(=O)c(C2=NS(=O)(=O)c3ccccc3N2)c(O)c2ccccc21

IC50 [14]: 0.023 µM
SMILES: COc1ccc2c(c1)c(O)c(C1=NS(=O)(=O)c3ccccc3N1)c(=O)n2CCC(C)C

IC50 [14]: 0.062 µM
SMILES: CC(C)CCn1c(=O)c(C2=Nc3ccccc3S(=O)(=O)N2)c(O)c2cc(N)ccc21

IC50 [14]: 0.316 µM
SMILES: O=c1c(C2=NS(=O)(=O)c3ccccc3N2)c(O)c2ccccc2n1Cc1cccnc1

IC50 [14]: 0.106 µM
SMILES: O=c1c(C2=NS(=O)(=O)c3ccccc3N2)c(O)c2ccccc2n1CCCC(F)(F)F

SMILES: CCOC(=O)c1ccc2c(c1)c(O)c(C1=NS(=O)(=O)c3ccccc3N1)c(=O)n2CCC(C)C
IC50 [14]: > 10 µM

IC50 [14]: 0.027 µM
EC90 [16]: 2.53 µM
SMILES: O=c1c(C2=NS(=O)(=O)c3ccccc3N2)c(O)c2ccccc2n1Cc1ccoc1

IC50 [14]: 9.94 µM
SMILES: CC(C)CCn1c(=O)n(C2=Nc3ccccc3S(=O)(=O)N2)c(=O)c2ccccc21
